Experimental data from different studies.
Lines come from different studies, so protocols differ.
Target: Tyrosine-protein kinase Fyn (FYN, Homo sapiens, UniProt P06241)

COc1ccc2cc(OCC3(C(=O)O)CN(C(=O)c4ccc(F)cc4)C3)ccc2c1 — remaining binding (cell-free assay, competition with immobilised ligand; 1 µM): 100%
CCCOc1ccc(OC)c(F)c1C(=O)c1ccc(C(=O)N[C@@H]2CNC[C@H]2NC(=O)c2ccc3[nH]ncc3c2)cc1 — remaining activity (enzyme activity, inhibitor; 10 µM): 69%
CC(=O)c1c(NS(C)(=O)=O)c2cc(-c3ccc(Cl)cc3)c(-c3ccc(Cl)cc3Cl)nc2n(C)c1=O — remaining binding (cell-free assay, competition with immobilised ligand; 1 µM): 92%
Cn1cnc(Br)c1C1=CN(c2ncnc3[nH]cnc23)CCS1 — inhibition (enzyme activity, inhibitor, radiometric; 2 µM): 44%
c1nc2c(Nc3ccc4c(c3)OCCO4)nc(Nc3ccc4c(c3)OCCO4)nc2[nH]1 — activity vs control (enzyme activity, inhibitor; 10 µM): 8.7%
O=C1c2ccccc2-c2n[nH]c3cccc1c23 — activity vs control (enzyme activity, inhibitor; 0.5 µM): 93.2%
CCN(CC)c1ccc(C2=NNC(=O)CC2C)cc1[N+](=O)[O-] (centres unmarked) — remaining activity (enzyme activity, inhibitor; 10 µM): 110%
CNc1cccc2cc(C(=O)Nc3ccc(C(=O)O)cc3)c(=O)[nH]c12 — inhibition (enzyme activity, inhibitor; 10 µM): 6.9%
CC(C)(O)[C@H]1CC[C@H](Nc2ccc3ncc(-c4cccc(C(F)(F)F)c4)n3n2)CC1 — remaining activity (enzyme activity, inhibitor; 1 µM): 22.4%
CCOC(=O)c1cc2cc(-c3cc(C(=O)NCc4ccc(C(=O)O)cc4)nn3C)ccc2[nH]1 — remaining binding (cell-free assay, competition with immobilised ligand; 0.1 µM): 100%
C[S+]([O-])c1ccc(-c2nc(-c3ccncc3)c(-c3ccc(F)cc3)[nH]2)cc1 (centres unmarked) — remaining signal (cell-free assay; 0.5 µM): 89.8%
CNC(=O)c1cc(Oc2ccc(NC(=O)Nc3ccc(Cl)c(C(F)(F)F)c3)cc2)ccn1 — inhibition (enzyme activity, inhibitor; 0.3 µM): -22%
O=c1nc(-c2ccccn2)sc2ccccc12 — remaining binding (binding, competition with immobilised ligand; 1 µM): 100%
COc1cc2ncnc(Nc3ccc(Oc4ccccc4)c(C)c3C)c2cc1OC — inhibition (enzyme activity, inhibitor; 1 µM): 42%
CCCCNc1ncc2c(-c3ccc(F)cc3)nn(C[C@H]3CC[C@H](N)CC3)c2n1 — inhibition (target engagement in cells, inhibitor, chemoproteomics; 20 mM): > 96%
O=c1c2ccccc2[nH]c(=S)n1CCN1CCC(=C(c2ccc(F)cc2)c2ccc(F)cc2)CC1 — remaining activity (enzyme activity, inhibitor; 0.5 µM): 102%
Cc1ccc(C(=O)NCc2ccsc2)cc1C#Cc1cn(C(C)C)c2ncnc(N)c12 — activity vs control (enzyme activity, inhibitor; 1 µM): 3%
COc1ccc2c(O[C@@H]3C[C@H]4C(=O)N[C@]5(C(=O)O)CC5/C=C\CCCCC[C@H](NC(=O)OC5CCCC5)C(=O)N4C3)cc(-c3csc(NC(=O)C(C)C)n3)nc2c1C (some centres unmarked) — remaining binding (cell-free assay, competition with immobilised ligand; 1 µM): 100%
CCN(CC)CCNC(=O)c1c(C)[nH]c(/C=C2\C(=O)Nc3ccc(F)cc32)c1C — inhibition (enzyme activity, inhibitor; 10 µM): 89%
CC(C)c1ccc(NC(=O)c2cccs2)c(-c2nc3ccccc3[nH]c2=O)c1 — activity vs control (enzyme activity, inhibitor; 1 µM): 103%
CCN(CC)CCNC(=O)c1c(C)[nH]c(/C=C2\C(=O)Nc3ccc(Cl)cc32)c1C — remaining activity (enzyme activity, inhibitor; 0.5 µM): 28.4%
CNC(=O)Nc1ccc2c(c1)[C@@]1(CC2)OC(=O)N(CC(=O)N(Cc2ccc(F)cc2)[C@@H](C)C(F)(F)F)C1=O — remaining binding (cell-free assay, competition with immobilised ligand; 1 µM): 79%
Cc1ccc(C(=O)Nc2ccc(CN3CCN(C)CC3)c(C(F)(F)F)c2)cc1C#Cc1cnc2cccnn12 — remaining activity (enzyme activity, inhibitor; 23.5 nM): 28%
CC(C)(C)c1nc(-c2cccc(NS(=O)(=O)c3c(F)cccc3F)c2F)c(-c2ccnc(N)n2)s1 — remaining activity (enzyme activity, inhibitor, radiometric; 1 µM): 36%
O=C1NC(=O)c2cc(Nc3ccc(F)cc3)c(Nc3ccc(F)cc3)cc21 — remaining signal (cell-free assay; 0.5 µM): 99.4%
Cc1nc(C2CCN(C(=O)c3ccc(OC(F)(F)F)cc3N)CC2)c2ncc(N3CCN(C)CC3)cc2n1 — remaining binding (cell-free assay, competition with immobilised ligand; 1 µM): 96%
N#CCCc1ccc2c(c1)-c1[nH]c3ccc([N+](=O)[O-])cc3c1CC(=O)N2 — remaining signal (cell-free assay; 0.5 µM): 52.2%
Cc1cc(-n2nc(Cc3cc(F)cc(C(F)(F)F)c3)nc2C)ccc1C(N)=O — remaining binding (cell-free assay, competition with immobilised ligand; 1 µM): 100%
CCCS(=O)(=O)Nc1ccc(F)c(C(=O)c2c[nH]c3ncc(-c4ccc(Cl)cc4)cc23)c1F — inhibition (enzyme activity, inhibitor; 1 µM): < 20%
CNC(=O)c1cc2c(Oc3ccc(NC(=O)C4(C(=O)Nc5ccc(F)cc5)CC4)cc3)ccnc2cc1OC — inhibition (enzyme activity, inhibitor, radiometric; 1 µM): 72%
CNCc1ccc(-c2cc(-c3nc(-c4ccc(S(=O)(=O)C(C)C)cc4)cnc3N)on2)cc1 — inhibition (enzyme activity, inhibitor; 0.4 µM): 9%
Cc1sc(C(=O)NC2COC2)cc1-n1cc(NC(=O)Nc2c(F)cccc2Cl)cn1 — remaining activity (enzyme activity, inhibitor; 10 µM): 99.8%
